From ChEMBL document CHEMBL5104154, “Thiamine analogues as inhibitors of pyruvate dehydrogenase and discovery of a thiamine analogue with non-thiamine related antiplasmodial activity” (RSC Med Chem, 2022) come the findings set out here.

Data set [1] in a line: Cytotoxicity against human HFF cells assessed as inhibition of cell proliferation incubated for 96 hrs by SYBR-based fluorescence assay. Format: toxicity. Summed up: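 Human foreskin fibroblasts exposed to compounds up to the highest concentration that solubility allowed.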
The nature of data set [2]: Selectivity index, ratio of IC50 for cytotoxicity against human HFF cells to IC50 for antiplasmodial activity against chloroquine-sensitive Plasmodium falciparum 3D7. Format: toxicity, cell-based. The following applies: read-out: Ratio IC50.
The subject of data set [3] is Plasmodium falciparum. The data set is described as follows: Antiplasmodial activity against chloroquine-sensitive Plasmodium falciparum 3D7 overexpressing GFP-tagged plasmodium falciparum TPK assessed as inhibition of parasite proliferation in presence of 2.97 uM thiamine by SYBR-based fluorescence assay. It is filed as functional, organism-based.
In data set [4] the test system is Plasmodium falciparum. Nature of the data set: Antiplasmodial activity against chloroquine-sensitive Plasmodium falciparum 3D7 assessed as inhibition of parasite proliferation in presence of 2.2 to 220 uM folic acid by SYBR-based fluorescence assay. It is filed as functional, organism-based.
Another data set concerns the target T1, Pyruvate decarboxylase (Zymomonas mobilis subsp. mobilis, UniProt P06672).
T1 sequence (P06672 whole entry): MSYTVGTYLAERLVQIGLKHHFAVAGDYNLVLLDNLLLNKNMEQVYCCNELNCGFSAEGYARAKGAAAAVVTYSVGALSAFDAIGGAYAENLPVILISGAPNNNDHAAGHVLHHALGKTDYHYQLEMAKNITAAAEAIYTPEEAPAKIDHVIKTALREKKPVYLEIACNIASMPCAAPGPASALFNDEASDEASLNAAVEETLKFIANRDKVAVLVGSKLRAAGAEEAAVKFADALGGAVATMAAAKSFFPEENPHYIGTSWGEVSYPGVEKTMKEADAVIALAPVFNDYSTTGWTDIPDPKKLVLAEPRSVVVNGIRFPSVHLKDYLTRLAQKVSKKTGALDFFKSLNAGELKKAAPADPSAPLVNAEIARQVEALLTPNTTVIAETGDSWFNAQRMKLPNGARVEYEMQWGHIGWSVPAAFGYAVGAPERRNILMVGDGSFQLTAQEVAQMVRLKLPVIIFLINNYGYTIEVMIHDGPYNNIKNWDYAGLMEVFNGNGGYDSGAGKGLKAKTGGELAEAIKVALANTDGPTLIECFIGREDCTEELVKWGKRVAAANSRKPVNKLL
The data set is described as follows: Inhibition of Zymomonas mobilis pyruvate decarboxylase incubated for 3 mins using pyruvate as substrate in presence of TPP by spectrophotometric analysis.

In general, IC50 refers to the concentration that gives 50% inhibition. Usually Ki stands for a dissociation constant, usually derived from enzyme kinetics or from competition with a known ligand.

Activity calls are given as the source filed them. No cut-off for these calls is given here.

For `Cc1ncc(Cn2cc(CCOC(=O)c3cccc(Cl)c3)nn2)c(N)n1`, the IC50 at 96 h in data set [1] was more than 200 µM. Also, the selectivity ratio in data set [2] is more than 3.2.

For the molecule `Cc1ncc(C[n+]2csc(CCO)c2C)c(O)n1`, the outcome in the data set with Plasmodium falciparum [3] was Active.

For the molecule `COc1ncnc(NS(=O)(=O)c2ccc(N)cc2)c1OC`, the outcome with Plasmodium falciparum [4] was Active.

Turning to `Cc1ncc(Cn2cc(CCO)nn2)c(NCc2ccc(Br)cc2)n1`, the IC50 at 96 h in data set [1] is 98 µM.

Consider `Cc1ncc(Cn2cc(CCOP(=O)(O)OP(=O)(O)O)nn2)c(N)n1`, for which the inhibition constant Ki on Pyruvate decarboxylase stood at 3e-05 µM.

On to `Cc1ncc(Cn2cc(CCO)nn2)c(N)n1`, for which, on Pyruvate decarboxylase, the inhibition constant Ki stood at 300 µM.

Take `Cc1ncc(Cn2cc(CCOC(=O)c3ccccc3)nn2)c(N)n1`: the IC50 at 96 h in data set [1] is more than 200 µM.
